In ChEMBL document CHEMBL1143557, “Discovery of a fluoroindolo[2,3-a]carbazole clinical candidate with broad spectrum antitumor activity in preclinical tumor models superior to the marketed oncology drug, CPT-11” (J Med Chem, 2005):

What was measured:
P388 [1] = experiment: Cytotoxic concentration against murine leukemia P388 cells; format: functional, cell-based, Mus musculus
DNA topoisomerase 1 = target: T1, DNA topoisomerase 1 (Homo sapiens, UniProt P11387); experiment: Topoisomerase I activity for single-strand breaks in the DNA substrate
T1 sequence (P11387 whole entry): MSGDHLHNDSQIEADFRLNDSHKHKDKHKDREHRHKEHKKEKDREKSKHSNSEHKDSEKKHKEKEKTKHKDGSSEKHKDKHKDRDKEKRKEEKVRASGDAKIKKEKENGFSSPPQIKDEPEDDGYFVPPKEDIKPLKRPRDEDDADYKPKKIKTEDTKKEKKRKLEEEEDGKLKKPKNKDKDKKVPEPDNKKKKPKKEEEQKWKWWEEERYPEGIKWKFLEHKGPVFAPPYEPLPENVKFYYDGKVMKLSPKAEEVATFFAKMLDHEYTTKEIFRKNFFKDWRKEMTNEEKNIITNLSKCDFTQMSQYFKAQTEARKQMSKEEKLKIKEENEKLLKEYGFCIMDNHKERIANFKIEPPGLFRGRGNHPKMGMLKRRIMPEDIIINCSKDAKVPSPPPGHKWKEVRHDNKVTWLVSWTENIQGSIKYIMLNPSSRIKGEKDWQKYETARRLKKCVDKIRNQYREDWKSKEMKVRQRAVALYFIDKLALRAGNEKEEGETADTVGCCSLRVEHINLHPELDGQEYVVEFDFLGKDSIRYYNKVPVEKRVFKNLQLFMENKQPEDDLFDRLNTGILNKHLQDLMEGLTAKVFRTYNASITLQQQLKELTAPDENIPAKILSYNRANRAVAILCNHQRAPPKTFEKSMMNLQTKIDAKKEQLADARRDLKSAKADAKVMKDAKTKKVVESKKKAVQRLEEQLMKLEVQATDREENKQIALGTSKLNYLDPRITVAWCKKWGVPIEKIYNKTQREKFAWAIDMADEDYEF
Summary of the method: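 Topo I-mediated DNA cleavage assay using covalently closed, supercoiled phage PM2 DNA as substrate; read-out is induction of single-strand breaks.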

P388 [2] = experiment: Ratio of IC50 of P388 cells to that of CPT45 cells; format: functional, Mus musculus
HT-29 [3] = experiment: In vivo antitumor activity against HT-29 human colon carcinoma xenograft model when administered iv, (1:1:8 cremophor: ethanol: water vehicle) expressed as optimal effect in LCK; format: functional
HT-29 [4] = experiment: Antitumor activity against HT-29 human colon carcinoma xenograft model; Activity expressed as no. of cures by total (8); format: functional
HT-29 [5] = experiment: Optimal dose required for antitumor activity against HT-29 human colon carcinoma xenograft model when administered once a day iv dosing every other day for five doses (q2dx5,iv); format: functional
HT-29 [6] = experiment: Optimal dose required for antitumor activity against HT-29 human colon carcinoma xenograft model when administered once a day iv dosing every other day for five doses (q2dx5,iv); MTD=30 mg.kg/inj; format: functional
HT-29 [7] = experiment: Optimal dose required for antitumor activity against HT-29 human colon carcinoma xenograft model when administered twice a day iv dosing every other day for five doses (2q2dx5,iv); format: functional

Structure (SMILES)	IC50 (P388 [1]; Mus musculus, P388)	EC50 (DNA topoisomerase 1)	Ratio (P388 [2])	Activity (HT-29 [3])	No. of cures (HT-29 [4])	Optimal dose (HT-29 [5])	Optimal dose (HT-29 [6])	Optimal dose (HT-29 [7])	IC50 (P388 [1]; p388)
O=C1NC(=O)c2c1c1c3cc(F)ccc3[nH]c1c1c2c2cc(F)ccc2n1C1OC(CO)C(F)(F)C(O)C1O (centres undefined)	3 nM	80 nM	380	–	–	–	–	–	–
O=C1NC(=O)c2c1c1c3ccc(F)cc3[nH]c1c1c2c2ccc(F)cc2n1C1OC(CO)C(F)C(O)C1O (centres undefined)	3 nM	200 nM	59	–	–	–	–	–	–
O=C1NC(=O)c2c1c1c3cc(F)c(F)cc3sc1c1c2c2cc(F)c(F)cc2n1C1OC(CO)C(F)(F)C(O)C1O (centres undefined)	0.4 nM	500 nM	580	–	–	–	–	–	–
O=C1NC(=O)c2c1c1c3cc(F)c(F)cc3sc1c1c2c2cc(F)c(F)cc2n1C1OC(CF)C(O)C(O)C1O (centres undefined)	52 nM	1500 nM	119	–	–	–	–	–	–
O=C1NC(=O)c2c1c1c3cc(F)ccc3[nH]c1c1c2c2cc(F)ccc2n1C1OC(COF)C(F)C(O)C1O (centres undefined)	4 nM	410 nM	450	1.6	0	13 mg.kg/inj	–	–	–
O=C1NC(=O)c2c1c1c3cc(F)ccc3sc1c1c2c2cc(F)ccc2n1C1OC(CF)C(O)C(O)C1O (centres undefined)	16 nM	420 nM	110	–	–	–	–	–	–
O=C1NC(=O)c2c1c1c3cc(F)ccc3[nH]c1c1c2c2cc(F)ccc2n1C1OC(CO)C(O)C(O)C1O (centres undefined)	18 nM	240 nM	183	–	–	–	–	–	–
O=C1NC(=O)c2c1c1c3cc(F)ccc3[nH]c1c1c2c2cc(F)ccc2n1C1OC(CO)C(F)C(O)C1O (centres undefined)	2 nM	110 nM	380	3.1	2	–	20 mg.kg/inj	–	–
NCC1OC(n2c3cc(F)c(F)cc3c3c4c(c5c6cc(F)c(F)cc6[nH]c5c32)C(=O)NC4=O)C(O)C(O)C1(F)F (centres undefined)	60 nM	50 nM	16	–	–	–	–	–	–
O=C1NC(=O)c2c1c1c3cc(F)c(F)cc3[nH]c1c1c2c2cc(F)c(F)cc2n1C1OC(CO)C(F)C(O)C1O (centres undefined)	4 nM	750 nM	500	–	–	–	–	–	–
O=C1NC(=O)c2c1c1c3cc(F)c(F)cc3[nH]c1c1c2c2cc(F)c(F)cc2n1C1OC(CF)C(O)C(O)C1O (centres undefined)	34 nM	3000 nM	52	–	–	–	–	–	–
O=C1NC(=O)c2c1c1c3cc(F)c(F)cc3sc1c1c2c2cc(F)c(F)cc2n1C1OC(CO)C(F)C(O)C1O (centres undefined)	3 nM	40 nM	>1658	>2.3	2	–	–	11 mg.kg/inj	–
NCC1OC(n2c3ccc(F)cc3c3c4c(c5c6cc(F)ccc6[nH]c5c32)C(=O)NC4=O)C(O)C(O)C1F (centres undefined)	14 nM	70 nM	37	–	–	–	–	–	–
O=C1NC(=O)c2c1c1c3cc(F)ccc3[nH]c1c1c2c2cc(F)ccc2n1C1OC(CF)C(O)C(O)C1O (stereo in doubt; 6)	–	480 nM	98	–	–	–	–	–	50 nM
O=C1NC(=O)c2c1c1c3cc(F)ccc3[nH]c1c1c2c2cc(F)ccc2n1C1OC(CF)C(O)C(O)C1O (stereo in doubt; 10)	–	4400 nM	110	–	–	–	–	–	12 nM
